SF-1 act – activators of human nuclear receptor SF-1. 1.9% of 65,000 active. CHO-K1 Gal4-SF-1 LBD luciferase reporter; % increase over DMSO SF-1-specific signal. activation, % at 10 µM. AID 522. Q13285;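 active means activation above the mean activation of all tested compounds plus 3 SD, cut at about 50% in these data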
Target sequence (Q13285 whole entry, looked up, the tested form may be a part): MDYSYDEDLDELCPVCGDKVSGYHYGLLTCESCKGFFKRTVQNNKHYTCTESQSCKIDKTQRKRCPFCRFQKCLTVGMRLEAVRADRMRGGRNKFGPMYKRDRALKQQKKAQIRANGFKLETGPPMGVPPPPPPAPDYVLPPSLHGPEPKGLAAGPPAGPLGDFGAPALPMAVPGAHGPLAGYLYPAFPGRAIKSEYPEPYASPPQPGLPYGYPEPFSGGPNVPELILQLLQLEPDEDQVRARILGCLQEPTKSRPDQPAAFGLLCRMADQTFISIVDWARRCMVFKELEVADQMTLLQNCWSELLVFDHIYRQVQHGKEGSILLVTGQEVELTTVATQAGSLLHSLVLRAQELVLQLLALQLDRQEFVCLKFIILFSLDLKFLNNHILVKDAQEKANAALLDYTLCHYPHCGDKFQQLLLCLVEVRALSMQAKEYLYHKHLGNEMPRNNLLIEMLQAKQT
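Test system: CHO-K1 cells co-transfected with Gal4 DBD–human SF-1 LBD, 5xGal4 luciferase reporter. Quantity: 4,000 cells per well. Compound: 10 µM only. Incubation: compound added 1 h post-seeding, 20 h exposure at 37 °C, 5% CO2. Detection: SteadyLite luciferase luminescence. Replication: one test per compound.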
JNK3 blocker – blocks human JNK3 kinase activity | P53779 | purified JNK3 kinase activity, HTS | inhibition, % at 8 µM | 0.61% of 60,000 active; in the data active means inhibition above about 17%;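 further: 0% = DMSO and 100% = reference inhibitor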
RORA act – RORA (human) activation | P35398 | activation, % at 10 µM | CHO-K1 Gal4-RORA LBD luciferase reporter, luminescence; percent increase over mock-subtracted basal signal | 1.5% of 65,000 active;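 active means activation above the mean of all tested compounds plus 3 SD, cut at about 49% in these data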;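 further: 0% = DMSO-treated RORA cells and 100% = added signal equal to DMSO minus mock-transfected cells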
MT1-MMP txn act – activates MT1-MMP transcription; HT1080 MT1-MMP promoter luciferase reporter, luminescence, overnight; stronger effect = higher value; activation factor at 10 µM; 0.16% of 86,000 active;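 active means activation factor of at least 2 for MT1-MMP transcription at 10 µM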
* = called active by the depositor. An excerpt weighted towards active compounds, which were near 2.3% of everything screened.

Screening Cc1ccc(-c2cc(C(=O)N3CCN(c4ncccn4)CC3)c3ccccc3n2)cc1 returned SF-1 act 54*, JNK3 blocker 4, RORA act 26 and MT1-MMP txn act 1.4.
`CCN(C(=O)c1ccco1)c1nnc(-c2ccc(OC)cc2)s1` gave MT1-MMP txn act 1.4.
Screening Cc1ccc2oc(-c3ccc(NC(=O)CC(C)C)cc3)nc2c1 returned SF-1 act 44, JNK3 blocker 3, RORA act 55* and MT1-MMP txn act 1.3.
`CCOC(=O)c1[nH]c2ccc(OC)cc2c1C` gave SF-1 act 59*, JNK3 blocker 11, RORA act 28 and MT1-MMP txn act 1.4.
`CCC(=O)Nc1cccc(-c2nnc(SCC(=O)NCc3ccco3)n2C)c1` gave SF-1 act -11, JNK3 blocker 5, RORA act -2 and MT1-MMP txn act 1.2.
`CN(C)S(=O)(=O)c1ccc(NC(=O)c2ccccn2)cc1` gave SF-1 act 74*, JNK3 blocker -1, RORA act 57* and MT1-MMP txn act 1.
CCOC(=O)N1CCC(NC(=O)c2ccc3c(c2)sc2nc(-c4ccccc4)cn23)CC1 was read as SF-1 act 22, JNK3 blocker 13 and RORA act 53*.
For NCC#CC(CCc1ccccc1)OCc1ccccc1 (stereo not drawn) the results were MT1-MMP txn act 1.1.
Screening CCOC(=O)c1c(-c2ccc(OC)cc2)nc2nonc2c1N returned SF-1 act -9, JNK3 blocker 2, RORA act -2 and MT1-MMP txn act 1.
Screening O=C(NCCSc1ccccc1)c1cccnc1 returned SF-1 act 62*, JNK3 blocker 8, RORA act 78* and MT1-MMP txn act 1.6.
For O=C(CSc1nc2ccccc2[nH]1)N1CCCCC1 the results were SF-1 act 48, JNK3 blocker 3, RORA act 52* and MT1-MMP txn act 1.6.
Screening Cc1cc(C)n(-c2ccc(C(=O)Nc3ccc4c(c3)OCCO4)cc2)n1 returned SF-1 act 35, JNK3 blocker 12, RORA act 75* and MT1-MMP txn act 1.1.
`CC(N)(Cc1ccc(O)cc1)C(=O)O` (stereo not drawn) gave MT1-MMP txn act 1.1.
For N#Cc1c(N)nc(SCc2ccccn2)c(C#N)c1-c1cccs1 the results were SF-1 act -11, JNK3 blocker 3, RORA act -13 and MT1-MMP txn act 1.2.
`CCOC(=O)N1CCC(NC(=O)c2ccc3c(c2)sc2nc(-c4cccc(OC)c4)cn23)CC1` gave SF-1 act 24, JNK3 blocker -1, RORA act 2 and MT1-MMP txn act 1.3.
`CCC(C)(C)n1c(=O)[nH]c2c(c1=O)CCC2` gave SF-1 act -3, JNK3 blocker -2, RORA act -5 and MT1-MMP txn act 1.
Screening C=CCn1c(CCNC(=O)c2ccccc2F)nnc1SCC(=O)Nc1nc2ccccc2s1 returned MT1-MMP txn act 1.1.
Screening CN(C(=O)c1ccco1)c1nnc(C23CC4CC(CC(C4)C2)C3)s1 returned SF-1 act 76*, JNK3 blocker -4, RORA act 61* and MT1-MMP txn act 1.6.
Screening COc1ccc(-n2ncc3c(Nc4cccc(C)c4)ncnc32)cc1 returned SF-1 act 80*, JNK3 blocker -5, RORA act 30 and MT1-MMP txn act 1.2.
For Cc1csc(-c2coc3cc(O)cc(C)c3c2=O)n1 the results were SF-1 act 68*, JNK3 blocker 13, RORA act 66* and MT1-MMP txn act 1.7.
For O=S1(=O)N=C(Nc2nc3c(s2)CCCC3)c2ccccc21 the results were SF-1 act 51*, JNK3 blocker -1, RORA act 96* and MT1-MMP txn act 1.2.
CCOC(=O)C1C(=O)C(C(C)=O)C(=O)CC1CC(C)SCC (stereo not drawn) was read as MT1-MMP txn act 1.1.
`Cc1cc(C(=O)OCC(=O)NCCCN2CCCC2=O)c2ccccc2n1` gave MT1-MMP txn act 1.1.
For COc1ccccc1CNC(=O)C(C)NS(=O)(=O)c1ccc(Br)cc1 (stereo not drawn) the results were MT1-MMP txn act 1.
For CCOC(=O)c1ccccc1NC(=O)c1cccc2c1C(=O)N(C1CCN(C(=O)OCC)CC1)C2 the results were SF-1 act -9, JNK3 blocker 3, RORA act -12 and MT1-MMP txn act 1.1.
Screening CC(NC(=O)Nc1ccc(F)cc1F)c1ccncc1 (stereo not drawn) returned SF-1 act -2, JNK3 blocker -5, RORA act -11 and MT1-MMP txn act 1.1.
For CC(=O)c1ccc(Nc2ncnc3c2oc2ccccc23)cc1 the results were SF-1 act 89*, JNK3 blocker 7, RORA act 23 and MT1-MMP txn act 1.3.
For CCOC(=O)CC(=O)CSc1nc(-c2cccnc2)ccc1C#N the results were SF-1 act 27, JNK3 blocker -1, RORA act 22 and MT1-MMP txn act 1.1.

Compound activity deposited in PubChem BioAssay by several laboratories.
